Cneo AK release = causes C. neoformans cell lysis; AID 651654; adenylate kinase release luminescence, 4 h; normalised: neutral wells 0, clomiphene wells 100; hit rate 0.2% among 360,000; lysis activity, % at 15 µM;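 active means mean lysis activity across replicates of at least 80%, whatever share of replicates individually reach that level; inactive means mean lysis activity below 80%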
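Assay system: log-phase C. neoformans yeast / Quantity: yeast cell density of 5 × 10^6 cells/mL / Medium: fresh YPD growth medium / Compound: single dose / Timing: static 4 h at 37 °C with compound, 1 h detection / Measured by: adenylate kinase release luminescence / Read-out: lysis from increased AK signal / Benchmarks: Clomiphene as positive lysis control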
CDK5 inh = blocks human CDK5/p35 kinase activity. Recombinant CDK5/p35, ADP-Glo luminescence, 60 min. inhibition, % at 10 µM. hit rate 0.01% among 330,000. AID 488839;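 active means highest replicate inhibition of at least 50% and at least 75% of replicates reaching 50%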
dFosB act = activators of mouse delta FosB homodimer | purified delta FosB, TAMRA-CDK5 oligo fluorescence polarization; percent of positive-control signal above neutral wells | activation, % at 25 µM | hit rate 0.99% among 340,000 | AID 493131;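 active means mean activation above about 17%, with every replicate also reaching it, limit read from the data, passing the limit was not always enough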
Target sequence (P13346 whole entry, looked up): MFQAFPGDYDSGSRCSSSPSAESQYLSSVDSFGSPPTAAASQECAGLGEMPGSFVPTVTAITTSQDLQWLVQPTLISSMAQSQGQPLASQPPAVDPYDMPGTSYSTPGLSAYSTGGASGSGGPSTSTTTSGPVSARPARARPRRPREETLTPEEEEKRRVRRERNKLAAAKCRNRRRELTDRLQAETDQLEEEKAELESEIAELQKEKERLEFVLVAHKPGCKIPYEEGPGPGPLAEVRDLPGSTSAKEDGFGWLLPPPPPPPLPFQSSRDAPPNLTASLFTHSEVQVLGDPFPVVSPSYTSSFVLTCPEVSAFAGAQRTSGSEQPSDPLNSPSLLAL
GSIS activator = primary screen for activators of insulin secretion dependent on glucose, INS-1E cells, GLuc reporter luminescence; INS-1E GLuc reporter insulin secretion, 2-3 h; activation, % at 16.6 µM; hit rate 0.61% among 370,000; AID 743287;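 active means lowest replicate activation of at least 40%, so every replicate reaches that level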
Env fusion inh = inhibitors of HIV Env-mediated cell fusion | inhibition, % at 12.3 µM | AID 651610 | HeLa-JRFL Env/CEM21 cell fusion, luciferase | hit rate 1.1% among 360,000;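 active means mean replicate inhibition score of at least 50 and every replicate individually at or above 50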
PAX8 reporter = lowers PAX8-driven luciferase in RMG-I cells; RMG-I TPO-luciferase reporter, SteadyGlo, 24 h; inhibition, % at 12.6 µM; hit rate 1.2% among 360,000; AID 652154;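 active means mean replicate inhibition at least 60% with every replicate also reaching 60%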;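 further: luciferase light reporting Pax8 driven TPO promoter activity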
A number is an active result. This is a sample that favours compounds with a hit; in the whole collection about 2.9% have one here.

Results for O=S(=O)(c1ccccc1)N1CC[C@@H]2[C@H]1c1cc(-c3ccccc3F)ccc1N[C@@H]2CO ?
Cneo AK release: inactive; GSIS activator: inactive; PAX8 reporter: inactive

What do the screens show for `Cn1c(SCC(=O)N2CCN(c3cccc(Cl)c3)CC2)nnc1-c1ccncc1`?
Cneo AK release: inactive; CDK5 inh: inactive; dFosB act: inactive; Env fusion inh: 98; PAX8 reporter: inactive

How did C[C@@H]1CN([C@@H](C)CO)C(=O)c2cc(NS(=O)(=O)c3ccccc3)ccc2O[C@@H](C)CCCCO[C@H]1CN(C)C(=O)Nc1ccc(C(F)(F)F)cc1 do in these assays?
GSIS activator: inactive; PAX8 reporter: inactive

What do the screens show for `CCCCOC(=O)c1ccc(-c2ccc(/C=N/NC(=S)NCC)o2)cc1`?
CDK5 inh: inactive; dFosB act: inactive; GSIS activator: 159; Env fusion inh: inactive

What do the screens show for `COc1ccccc1NC(=O)CSc1n[nH]c(Cc2ccccc2)n1`?
Cneo AK release: inactive; CDK5 inh: inactive; dFosB act: inactive; GSIS activator: 43; Env fusion inh: inactive; PAX8 reporter: inactive

How did Oc1ccc(/C=N/Nc2ncc(Br)cn2)c(O)c1 do in these assays?
Cneo AK release: inactive; CDK5 inh: inactive; dFosB act: inactive; GSIS activator: inactive; Env fusion inh: inactive; PAX8 reporter: inactive

How did CCCn1c2c(c(=N)c3c1CCC3)CCC2 do in these assays?
CDK5 inh: inactive; dFosB act: inactive; GSIS activator: inactive; Env fusion inh: inactive; PAX8 reporter: inactive

What do the screens show for `Cc1ccccc1S(=O)(=O)N1C[C@H](O)COC[C@H]2O[C@@H](CC(=O)NCCc3ccccc3)CC[C@@H]21`?
Cneo AK release: inactive; GSIS activator: inactive; Env fusion inh: inactive; PAX8 reporter: inactive

How did CC1=C/C(=C(/c2cc(C)c(O)c(Br)c2)c2ccccc2S(=O)(=O)O)C=C(Br)C1=O do in these assays?
Cneo AK release: inactive; CDK5 inh: inactive; dFosB act: inactive; GSIS activator: inactive; Env fusion inh: inactive; PAX8 reporter: 77

What do the screens show for `O=C(COc1ccc(/C=N/NC(=O)C(=O)N2CCCCCC2)cc1)Nc1ccccc1Cl`?
Cneo AK release: inactive; CDK5 inh: inactive; dFosB act: inactive; PAX8 reporter: 78

What do the screens show for `Cc1[nH]nc(-c2cccnc2)c1N=NN(C)C`?
CDK5 inh: inactive; dFosB act: inactive; GSIS activator: inactive; Env fusion inh: inactive; PAX8 reporter: 71

How did CC(=O)N(C)C[C@H]1Oc2cc(C#Cc3ccccn3)ccc2S(=O)(=O)N([C@H](C)CO)C[C@H]1C do in these assays?
Cneo AK release: inactive; GSIS activator: inactive; Env fusion inh: inactive

Results for O=C(N/N=C/c1ccc(-c2cccc([N+](=O)[O-])c2)o1)c1ccc([N+](=O)[O-])cc1 ?
CDK5 inh: inactive; dFosB act: inactive; GSIS activator: inactive; Env fusion inh: inactive; PAX8 reporter: inactive

How did COc1ccc(C2C3=C(Nc4ncnn42)c2ccccc2CCC3)cc1 (stereo not given) do in these assays?
Cneo AK release: inactive; CDK5 inh: inactive; dFosB act: inactive; Env fusion inh: inactive

What do the screens show for `COc1ccccc1NC(=O)N[C@H]1C=C[C@H](CC(=O)N[C@@H](C)c2ccccc2)O[C@@H]1CO`?
Cneo AK release: inactive; GSIS activator: inactive; Env fusion inh: inactive; PAX8 reporter: inactive

What do the screens show for `Cc1ccc(-n2c(-c3ccccc3)c[n+]3c2CCc2ccccc2-3)c(C)c1`?
CDK5 inh: inactive; dFosB act: inactive; GSIS activator: inactive; Env fusion inh: inactive; PAX8 reporter: 91

Results for CCc1ccc(N(C(=O)c2snc(C(N)=O)c2N)C(C(=O)NC2CCCC2)c2ccco2)cc1 (stereo not given) ?
Cneo AK release: inactive; CDK5 inh: inactive; dFosB act: inactive; GSIS activator: inactive; Env fusion inh: 56; PAX8 reporter: inactive

What do the screens show for `Cc1ccccc1Nc1nc(NCc2ccco2)c2ccccc2n1`?
Cneo AK release: inactive; CDK5 inh: inactive; dFosB act: 36.3; GSIS activator: inactive; Env fusion inh: inactive; PAX8 reporter: inactive

Results for C[C@@H]1CN([C@@H](C)CO)C(=O)c2cc(NC(=O)CCC(F)(F)F)ccc2O[C@@H](C)CCCCO[C@H]1CN(C)Cc1ccc(Cl)c(Cl)c1 ?
Cneo AK release: inactive; GSIS activator: inactive; Env fusion inh: inactive; PAX8 reporter: inactive
